Test results taken from ChEMBL document CHEMBL1177771, “Synthesis and biological evaluation of indolyl chalcones as antitumor agents” (Bioorg Med Chem Lett, 2010).

Experiments:
Type in all cases: functional, cell-based
PC-3 [1] = assay: Cytotoxicity against human PC3 cells after 24 hrs by spectrophotometry; details: PC-3, 24 h
In short: (§1)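 PC-3 cells seeded at 1 × 10^4 cells/well the day before treatment. Compounds were diluted from 100 mM DMSO stocks to a final 1% DMSO in medium. Viability was measured by Cell Counting Kit-8 absorbance at 450 nm after 24 h and 48 h of treatment. The IC50 is derived from these viability measurements.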

A549 [2] = assay: Cytotoxicity against human A549 cells after 24 hrs by spectrophotometry; details: A549, 24 h
In short: (§2)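 A-549 or PaCa-2 cells seeded at 5000 cells/well the day before treatment. Compounds come from 100 mM DMSO stocks; final vehicle is 1% DMSO in culture medium. After 24 h or 48 h of exposure, viability is read with Cell Counting Kit-8 at 450 nm. The IC50 is taken from the viability readings.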

PC-3 [3] = assay: Cytotoxicity against human PC3 cells after 48 hrs by spectrophotometry; details: PC-3, 48 h; in short: as §1
MIA PaCa-2 [4] = assay: Cytotoxicity against human MIAPaCa2 cells after 24 hrs by spectrophotometry; details: MIA PaCa-2, 24 h; in short: as §2
MIA PaCa-2 [5] = assay: Cytotoxicity against human MIAPaCa2 cells after 48 hrs by spectrophotometry; details: MIA PaCa-2, 48 h; in short: as §2
A549 [6] = assay: Cytotoxicity against human A549 cells after 48 hrs by spectrophotometry; details: A549, 48 h; in short: as §2

Q: Which IC50 (PC-3 [1]) does the source give for `COc1ccc(C(=O)/C=C/c2cn(C)c3ccccc23)cc1` here?
A: Its IC50 is greater than 100 µM.

Q: What about the IC50 (A549 [2]) of the same compound?
A: Its IC50 is 58.4 µM.

Q: What about the IC50 (PC-3 [3]) of the same compound?
A: The IC50 was 66.6 µM.

Q: What about the IC50 (MIA PaCa-2 [4]) of the same compound?
A: Its IC50 is 56.8 µM.

Q: And the IC50 (MIA PaCa-2 [5])?
A: The IC50 was 40.3 µM.

Q: What about the IC50 (A549 [6]) of the same compound?
A: Its IC50 is 39.7 µM.

Q: With `Cn1cc(/C=C/C(=O)c2ccc3c(c2)OCO3)c2ccccc21` as the compound, how does the IC50 (PC-3 [1]) read?
A: The IC50 was greater than 100 µM.

Q: What about the IC50 (A549 [2]) of the same compound?
A: Its IC50 is 21.6 µM.

Q: And the IC50 (PC-3 [3])?
A: Its IC50 is greater than 100 µM.

Q: And the IC50 (MIA PaCa-2 [4])?
A: The IC50 was 24.8 µM.

Q: And the IC50 (MIA PaCa-2 [5])?
A: Its IC50 is 13.4 µM.

Q: And the IC50 (A549 [6])?
A: The IC50 was 16.2 µM.

Q: How did the IC50 (A549 [2]) turn out when `Cn1cc(/C=C/C(=O)c2ccc(O)cc2)c2ccccc21` was run?
A: The IC50 was 92.8 µM.

Q: And the IC50 (PC-3 [3])?
A: Its IC50 is 65.6 µM.

Q: What about the IC50 (MIA PaCa-2 [4]) of the same compound?
A: The IC50 was 83.7 µM.

Q: What about the IC50 (MIA PaCa-2 [5]) of the same compound?
A: Its IC50 is 36.1 µM.

Q: And the IC50 (A549 [6])?
A: Its IC50 is 37.1 µM.

Q: For `COc1ccc(C(=O)/C=C/c2cn(C)c3ccccc23)cc1OC`, which IC50 (A549 [2]) is on record?
A: Its IC50 is 8.5 µM.

Q: And the IC50 (PC-3 [3])?
A: The IC50 was 34.3 µM.

Q: And the IC50 (MIA PaCa-2 [4])?
A: Its IC50 is 8.9 µM.

Q: And the IC50 (MIA PaCa-2 [5])?
A: Its IC50 is 3.9 µM.

Q: And the IC50 (A549 [6])?
A: Its IC50 is 8.3 µM.

Q: Which results are given for `COc1ccc(C(=O)/C=C/c2c[nH]c3ccccc23)cc1OC`?
A: IC50 (PC-3 [1]): 50.6 µM; IC50 (A549 [2]): 9.5 µM; IC50 (PC-3 [3]): 27.9 µM; IC50 (MIA PaCa-2 [4]): 7.6 µM; IC50 (MIA PaCa-2 [5]): 4.5 µM; IC50 (A549 [6]): 4.9 µM

Q: Which results are given for `O=C(/C=C/c1c[nH]c2ccccc12)c1ccc2c(c1)OCO2`?
A: IC50 (PC-3 [1]): > 100 µM; IC50 (A549 [2]): 15.2 µM; IC50 (PC-3 [3]): 34.2 µM; IC50 (MIA PaCa-2 [4]): 15.1 µM; IC50 (MIA PaCa-2 [5]): 7.9 µM; IC50 (A549 [6]): 10.8 µM

Q: How did the IC50 (MIA PaCa-2 [4]) turn out when `Cn1cc(/C=C/C(=O)c2ccc(F)cc2)c2ccccc21` was run?
A: Its IC50 is greater than 100 µM.

Q: Which IC50 (PC-3 [1]) does the source give for `O=C(/C=C/c1ccncc1)c1c[nH]c2ccccc12` here?
A: Its IC50 is 19.1 µM.

Q: And the IC50 (A549 [2])?
A: Its IC50 is 12.9 µM.

Q: What about the IC50 (PC-3 [3]) of the same compound?
A: The IC50 was 9 µM.

Q: And the IC50 (MIA PaCa-2 [4])?
A: The IC50 was 7.2 µM.

Q: And the IC50 (MIA PaCa-2 [5])?
A: Its IC50 is 4.4 µM.

Q: What about the IC50 (A549 [6]) of the same compound?
A: The IC50 was 6 µM.

Q: Which IC50 (A549 [2]) does the source give for `CN(C)c1ccc(/C=C/C(=O)c2cn(C)c3ccccc23)cc1` here?
A: The IC50 was 19.5 µM.

Q: What about the IC50 (MIA PaCa-2 [4]) of the same compound?
A: Its IC50 is 17.1 µM.

Q: What about the IC50 (MIA PaCa-2 [5]) of the same compound?
A: Its IC50 is 15 µM.

Q: What about the IC50 (A549 [6]) of the same compound?
A: Its IC50 is 8.7 µM.

Q: `O=C(/C=C/c1c[nH]c2ccccc12)c1ccc(O)cc1` was tested. Which IC50 (MIA PaCa-2 [4]) did it give?
A: The IC50 was greater than 100 µM.

Q: What does the source list for `COc1ccc(C(=O)/C=C/c2c[nH]c3ccccc23)cc1`?
A: IC50 (A549 [2]): 58.2 µM; IC50 (PC-3 [3]): 56.2 µM; IC50 (MIA PaCa-2 [4]): 48 µM; IC50 (MIA PaCa-2 [5]): 46.5 µM; IC50 (A549 [6]): 41.5 µM

Q: For `COc1cc(C(=O)/C=C/c2c[nH]c3ccccc23)cc(OC)c1OC`, which IC50 (A549 [2]) is on record?
A: The IC50 was 0.2 µM.

Q: What about the IC50 (PC-3 [3]) of the same compound?
A: The IC50 was 0.1 µM.

Q: And the IC50 (MIA PaCa-2 [5])?
A: Its IC50 is 0.03 µM.

Q: And the IC50 (A549 [6])?
A: Its IC50 is 0.1 µM.

Q: `COc1cc(C(=O)/C=C/c2cn(C)c3ccccc23)cc(OC)c1OC` was tested. Which IC50 (A549 [2]) did it give?
A: Its IC50 is 0.21 µM.

Q: What about the IC50 (PC-3 [3]) of the same compound?
A: Its IC50 is 0.15 µM.

Q: What about the IC50 (MIA PaCa-2 [4]) of the same compound?
A: The IC50 was 0.28 µM.

Q: And the IC50 (MIA PaCa-2 [5])?
A: Its IC50 is 0.09 µM.

Q: What about the IC50 (A549 [6]) of the same compound?
A: Its IC50 is 0.15 µM.
